# Screens: PubChem, Johns Hopkins Ion Channel Center
# In the library only some 3.1% were active in any assay of this set; here they are far more common.
# KCNQ1 act: potentiates or activates the human KCNQ1 potassium channel. P51787. CHO-K1 KCNQ1, thallium flux FluxOR fluorescence; hits give high values. hit rate 0.35% among 310,000. B-score at 10 µM;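 active = fluorescence ratio B-score, a plate-corrected score, at least three library SD, with initial intensity B-score within 5 SD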
#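 System: Stable KCNQ1 CHO-K1 line | Incubation: 90 min dye loading and 20 min compound exposure, both at room temperature | Measure: Ratio B score | Medium: Assay buffer for compound exposure, DMSO matched across wells | Compound dosing: Single-concentration screen | Probe or stimulus: K+/Tl+ depolarizing stimulus | Measured by: Kinetic FluxOR fluorescence, 10 s baseline plus 110 s post-stimulus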
# KCNQ1 inh: blocks the human KCNQ1 potassium channel. CHO-K1 KCNQ1, FluxOR thallium flux fluorescence; hits give high values. hit rate 1.3% among 310,000. P51787. B-score at 10 µM;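 active = compounds whose thallium flux B-score, printed positive for inhibition, exceeds three library SD while starting fluorescence stays within three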;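 note: channel opened by potassium depolarization with thallium stimulus after 20 min compound exposure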
# KCNK3 inh: human KCNK3 channel inhibition, primary screen; O14649; CHO-KCNK3 thallium flux, FluxOR fluorescence; hits give low values; B-score at 10 µM; hit rate 0.84% among 340,000; AID 602410;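 active = B-score under library mean minus 4 SD, starting fluorescence ratio at most library mean plus 5 SD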;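 note: more negative B-score means stronger inhibition of thallium flux through KCNK3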
# hERG rescue: hERG (human) protection from proarrhythmic block | Q12809 | CHO-hERG, FluxOR thallium flux, dofetilide IC70 present | activation (rescue from dofetilide block), less the hit threshold, % at 10 µM | hit rate 0.51% among 310,000 | AID 1511;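 active = activation above the mean of controls blocked by dofetilide plus 5 SD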;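 note: thallium influx through hERG after potassium depolarization seen as dye fluorescence rise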
# Target sequence (Q12809 whole entry, looked up): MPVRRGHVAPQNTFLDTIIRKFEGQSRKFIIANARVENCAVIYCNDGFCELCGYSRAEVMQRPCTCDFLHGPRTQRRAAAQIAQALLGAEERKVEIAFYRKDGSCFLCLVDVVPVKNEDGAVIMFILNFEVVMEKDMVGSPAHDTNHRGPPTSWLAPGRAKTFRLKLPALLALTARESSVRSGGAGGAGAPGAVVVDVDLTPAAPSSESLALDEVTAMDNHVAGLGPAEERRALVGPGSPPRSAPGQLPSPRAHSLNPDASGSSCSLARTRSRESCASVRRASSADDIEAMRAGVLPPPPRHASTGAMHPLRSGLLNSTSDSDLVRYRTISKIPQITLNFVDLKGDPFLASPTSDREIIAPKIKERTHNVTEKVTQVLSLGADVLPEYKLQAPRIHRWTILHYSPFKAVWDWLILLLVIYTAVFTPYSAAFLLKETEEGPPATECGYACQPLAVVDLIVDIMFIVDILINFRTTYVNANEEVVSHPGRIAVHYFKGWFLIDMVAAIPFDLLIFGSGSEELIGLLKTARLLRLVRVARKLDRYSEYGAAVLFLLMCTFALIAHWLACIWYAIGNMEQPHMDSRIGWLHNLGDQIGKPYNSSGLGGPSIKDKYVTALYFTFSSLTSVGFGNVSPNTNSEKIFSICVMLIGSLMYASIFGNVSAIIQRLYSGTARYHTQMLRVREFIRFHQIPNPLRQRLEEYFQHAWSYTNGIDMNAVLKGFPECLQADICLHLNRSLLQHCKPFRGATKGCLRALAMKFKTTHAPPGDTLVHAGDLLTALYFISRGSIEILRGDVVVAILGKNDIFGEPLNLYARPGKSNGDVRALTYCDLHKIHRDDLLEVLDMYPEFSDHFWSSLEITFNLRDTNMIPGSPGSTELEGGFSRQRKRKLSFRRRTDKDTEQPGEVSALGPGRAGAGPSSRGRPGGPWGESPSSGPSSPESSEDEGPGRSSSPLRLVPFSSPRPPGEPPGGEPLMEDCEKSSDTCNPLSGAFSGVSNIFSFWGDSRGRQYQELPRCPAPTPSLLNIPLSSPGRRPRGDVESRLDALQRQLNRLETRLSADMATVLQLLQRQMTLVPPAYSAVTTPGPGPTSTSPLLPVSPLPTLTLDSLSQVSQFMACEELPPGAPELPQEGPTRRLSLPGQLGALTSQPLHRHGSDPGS
# KCNK9 block: inhibitors of human KCNK9 two-pore domain potassium channel; HEK293 KCNK9, FluxOR thallium flux fluorescence; hits give low values; AID 488922; B-score at 10 µM; Q9NPC2; hit rate 1.2% among 310,000;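 active = ratio B-score over 3 SD below the library mean, with starting fluorescence within 5 SD of its mean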;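 note: negative B-score means less thallium flux so channel inhibition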
# KCNK3 confirm: human KCNK3 channel inhibition, confirmation assay. shares compounds with KCNK3 inh. hit rate 99% among 2,400. ratio percent of control, % at 10 µM. CHO-KCNK3 thallium flux, FluxOR fluorescence; 0% buffer, 100% carvedilol maximal block;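 active = ratio percent of control, averaged over triplicates, above buffer control mean plus 5 SD, cut at about 64% in these data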;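 note: ratio is the fluorescence rise from min to max over baseline after thallium stimulus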
# KCNK3 uninduced: activity in cells without induced KCNK3 expression; shares compounds with KCNK3 inh; non-induced KCNK3 parental cells, FluxOR thallium flux; hits give low values; thallium flux ratio (lower = more inhibition) at 10 µM; hit rate 40% among 2,400; AID 651747;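 active = thallium flux ratio, averaged over three wells, more than 5 SD below the buffer control mean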;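 note: host cells are CHO cells without KCNK3 induction; ratio is peak minus trough fluorescence over baseline then normalized to buffer controls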
# Active calls of the source: *; i = inactive; · = no result shown.
SMILES,KCNQ1 act,KCNQ1 inh,KCNK3 inh,hERG rescue,KCNK9 block,KCNK3 confirm,KCNK3 uninduced
CC1=NN(C(N)=S)C(=O)C1N=Nc1cccc2ccccc12 (stereo unspecified),i,i,·,-6,i,·,·
CS(=O)(=O)N(CC(=O)Nc1ccc2c(c1)OCO2)Cc1ccccc1,i,i,i,-13,i,·,·
CCN1CCN(c2c(/C=C3\SC(=S)N(Cc4ccco4)C3=O)c(C)c(C#N)c(=O)n2C)CC1,i,7*,-16*,-37,i,141*,0.089*
CC(C)c1ccc(C(C)NCCS(=O)(=O)c2ccc(Br)cc2)cc1 (stereo unspecified),i,i,-8.9*,-14,i,69*,0.14*
CCc1ccc(CNC(=O)c2ccc3nc(C4CCCCC4)oc3c2)nc1,i,i,i,-8,i,·,·
COc1ccc(C2c3ccsc3CCN2C(C)=O)cc1 (stereo unspecified),i,i,i,-13,i,·,·
COc1cc(/C=C(\C#N)c2nc3ccccc3n2C)cc(OC)c1O,i,7*,-9.4*,-18,i,118*,0.15*
Oc1ccccc1/C=N/n1c(COc2ccccc2)n[nH]c1=S,i,i,i,-15,i,·,·
O=C(NCc1ccc2c(c1)OCO2)c1ccc(CSCc2ccc(Cl)cc2)o1,i,i,-8.8*,-8,i,96*,0.14*
CN(Cc1cccnc1)C(=O)CNC(=O)COc1ccccc1,i,i,i,-7,i,·,·
CCOC(=O)[C@@H]1[C@H]2COc3ccccc3[C@@H]2N2C(=O)N(c3ccccc3)C(=O)[C@@]12C,i,i,i,-6,i,·,·
O=C1NC(=Nc2ccccc2Cl)S/C1=C\c1ccc(C(=O)O)cc1,i,i,i,-10,i,·,·
O=C(Nc1ccc2nc(SCc3ccc(Cl)cc3)sc2c1)c1ccccc1C(=O)N1CCOCC1,i,6*,-8.7*,-23,i,97*,i
CCn1nc(C(=O)Nc2ccccc2C)c(Cl)c1Cl,i,i,i,-7,i,·,·
C[C@]12c3[nH]c4ccc(Cl)cc4c3CCN1C(=O)[C@@H](CC(=O)NCCN1CCOCC1)C[C@@H]2C(=O)N1CCCCC1,·,·,i,·,·,·,·
Cc1ccccc1-n1ncc2c(SCC(=O)NC3CCCC3)ncnc21,i,i,i,-4,i,·,·
CC(C)(C)NC(=O)C(c1ccc(O)cc1)N(C(=O)CCC(=O)Nc1ccccn1)c1ccc(F)cc1 (stereo unspecified),i,i,i,-3,i,·,·
Cc1nc(-c2cccc(S(=O)(=O)N3CCCCC3)c2)cs1,i,i,i,-14,i,·,·
CCOC(=O)c1cc2occc2n1Cc1c(F)cccc1Cl,i,i,-9.8*,-12,i,77*,i
COC(=O)c1cc(NC(=O)c2cccc(C(F)(F)F)c2)c(=O)oc1C,i,i,i,-6,i,·,·
CCOC(=O)/C(C#N)=C/c1cc(C)n(-c2ccc(C)cc2)c1C,i,i,-9.6*,-4,i,110*,i
CCCCC(Sc1nc(C)c(Cc2ccccc2)c(=O)[nH]1)C(=O)O (stereo unspecified),i,i,-9*,-5,i,0,i
O=C(CSc1ccc(Cl)cc1)N1CCN(c2c(Cl)cccc2[N+](=O)[O-])CC1,i,i,-9.9*,-9,i,117*,0.14*
Cc1cc(C)c(S(=O)(=O)N2CCCC2)c(C)c1,i,i,i,-4,i,·,·
O=S(=O)(c1cc(Br)ccc1Br)N1CCCCCC1,i,i,-11*,-4,i,129*,0.14*
SMILES,KCNQ1 act,KCNQ1 inh,KCNK3 inh,hERG rescue,KCNK9 block,KCNK3 confirm,KCNK3 uninduced
CN(C(=O)c1ccc(COc2ccccc2Cl)o1)c1ccccc1,i,i,-9.9*,-3,i,82*,i
CCOc1ccc(C2C(C#N)=C(N)SC(N)=C2C#N)cc1OCC,i,i,-12*,-7,i,108*,0.15*
CCc1ccc(NC(=O)Nc2ccsc2C(=O)OC)cc1,i,i,-11*,-16,i,89*,i
Cc1cccc(-n2c(SCc3ccc([N+](=O)[O-])cc3)nnc2-c2c[nH]c3ccccc23)c1,i,i,-11*,-18,i,108*,0.15*
CC(=O)c1c(C)[nH]c(C(=O)Nc2ccc(Cl)c(S(=O)(=O)N(C)C)c2)c1C,i,i,-11*,-35,i,103*,i
COc1ccccc1NC(=O)c1nc(S(=O)(=O)Cc2ccccc2)ncc1Cl,i,i,i,-8,i,·,·
O=C(Cc1ccccc1)N[C@@H]1c2ccccc2CC[C@@H]1OCc1ccccc1,·,·,i,·,·,·,·
CC(C)(C)c1ccc(Cn2c(=O)cnc3ccccc32)cc1,i,i,i,-13,i,·,·
O=C(NC1CC1)c1cccc(NC(=O)C2CCCC2)c1,·,·,i,·,·,·,·
O=C(Nc1ccc(Nc2ccccc2)cc1)c1ccc(Cl)c([N+](=O)[O-])c1,i,i,-11*,-7,i,125*,0.15*
Cn1c(-c2c(N)n(CCCc3ccccc3)c3nc4ccccc4nc23)nc2ccccc21,i,i,-9.2*,-19,i,126*,0.15*
O=C1/C(=C/c2cccnc2)Sc2ccccc21,i,i,-9.6*,-6,i,102*,i
CN1CCN(C(=O)c2ccc(CSc3ccc(Cl)cc3)cc2)CC1,i,i,i,-13,i,·,·
CCc1sc(N(C(=O)Cc2ccccc2)c2ccccc2)nc1-c1ccccc1,i,i,i,-13,i,·,·
Cc1nn(C(C)(C)C)c(OC(=O)c2cccs2)c1S(=O)(=O)c1ccccc1,i,i,-10*,-15,i,117*,0.15*
Cc1ccc(S(=O)(=O)N(C)C)cc1NC(=O)C(C)N(C)CCOc1ccc(Cl)cc1 (stereo unspecified),i,i,-9.4*,-10,i,79*,i
CC(OC(=O)c1ccccc1C(=O)N(C)c1ccccc1)C(=O)Nc1ccccc1[N+](=O)[O-] (stereo unspecified),i,i,i,-21,i,·,·
CN1CCN(C(=O)CCN2C(=O)/C(=C/c3cccc(Br)c3)SC2=S)CC1,i,i,i,-12,i,·,·
Cc1ccccc1Oc1cc(NC(=O)CCCn2nc(C)c([N+](=O)[O-])c2C)cc([N+](=O)[O-])c1,i,i,-9.3*,-7,i,119*,i
O=[N+]([O-])c1ccc(/C=C/c2ccc3ccccc3n2)cc1,i,i,-9.2*,-4,i,94*,i
Cc1ccc(NC(=O)c2ccc(Cl)c(S(=O)(=O)N3CCCCC3)c2)nc1,·,·,i,·,·,·,·
